Assay outcomes as filed in PubChem BioAssay.
Shown are actives, neighbours in structure and some others; about 2.6% of the full set was active somewhere.
RAD54 branch – inhibitors of human RAD54 branch migration; AID 602329; 360,000 compounds, 0.14% hits; RAD54 Holliday junction branch migration, FAM/BHQ fluorescence; inhibition, % at 10.4 µM;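 active = mean normalized replicate activity at least 40 and at least half of replicates scoring 40 or more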;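 note: inhibitors cause a drop in the FAM fluorescence signal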
Target sequence (Q92698 whole entry, looked up): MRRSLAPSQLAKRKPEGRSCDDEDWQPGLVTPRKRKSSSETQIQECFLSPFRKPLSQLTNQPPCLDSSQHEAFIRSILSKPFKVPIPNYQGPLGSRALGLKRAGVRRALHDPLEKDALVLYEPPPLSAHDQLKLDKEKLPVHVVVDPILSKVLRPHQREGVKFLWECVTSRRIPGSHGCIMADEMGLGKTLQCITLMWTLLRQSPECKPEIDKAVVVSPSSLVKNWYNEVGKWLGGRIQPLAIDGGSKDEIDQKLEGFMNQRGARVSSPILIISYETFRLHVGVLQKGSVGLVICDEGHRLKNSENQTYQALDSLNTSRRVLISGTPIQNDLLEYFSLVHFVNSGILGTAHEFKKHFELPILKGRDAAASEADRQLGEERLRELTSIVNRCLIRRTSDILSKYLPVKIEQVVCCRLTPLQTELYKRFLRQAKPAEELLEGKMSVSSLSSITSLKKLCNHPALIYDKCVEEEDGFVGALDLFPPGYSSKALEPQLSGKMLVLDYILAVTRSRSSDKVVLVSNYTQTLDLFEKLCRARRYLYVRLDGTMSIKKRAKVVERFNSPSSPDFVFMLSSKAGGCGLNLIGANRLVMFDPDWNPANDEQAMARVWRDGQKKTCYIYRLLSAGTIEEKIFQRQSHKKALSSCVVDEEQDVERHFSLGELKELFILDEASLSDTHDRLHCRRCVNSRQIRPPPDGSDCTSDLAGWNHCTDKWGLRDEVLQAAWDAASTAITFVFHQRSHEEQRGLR
MLL AF4-AF9 inh – blocks AF4 peptide binding to human AF9. P42568. AlphaScreen, biotin-AF4 peptide binding to FLAG-AF9. inhibition, % at 10 µM. 350,000 compounds, 0.47% hits. AID 651704;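 active = every replicate reaching a set inhibition limit, whatever the replicate mean, cut at about 25% in these data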
RAD52 anneal inh – RAD52 (human) annealing inhibition; P43351; inhibition, % at 18.7 µM; recombinant RAD52 DNA annealing, FRET fluorescence; AID 651710; 360,000 compounds, 0.46% hits;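 active = every replicate showing at least 50% inhibition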
INS-1E GSIS act – GLuc luminescence reporter in INS-1E cells, primary screen for activators of glucose-dependent secretion of insulin. INS-1E GLuc reporter insulin secretion, 2-3 h. activation, % at 16.6 µM. 370,000 compounds, 0.61% hits;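 active = lowest replicate activation of at least 40%, so every replicate reaches that level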
E-sel inducer – induces E-selectin expression in human endothelial cells. P16581. HUVEC E-selectin immunofluorescence imaging; normalized: neutral wells 0, TNF-alpha wells 100. activation, % at 7.58 µM. 260,000 compounds, 0.37% hits. AID 686992;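 active = mean E-selectin-positive cell signal at least 10% of the positive control, reached in at least 60% of replicates, without over 20% cell loss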
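Test system – human umbilical vein endothelial cells (HUVEC), E-selectin induction · Input – 3,000 HUVEC seeded per well · Buffer or medium – EGM-2, gelatin · Compound dosing – single-point compound dose · Detection – immunofluorescence imaging · Measure – percent E-selectin-positive cells · Controls – TNF-alpha high, DMSO low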
Ecoli rRNA inh – inhibits bacterial ribosomal RNA function over humanized ribosomes; E. coli WT GFP vs humanized-ribosome RFP mutants, fluorescence, 24 h; active compounds read low; DMSO median 0, no signal -100; 350,000 compounds, 1.6% hits; GFP signal change (wild-type ribosome), % (concentration not given with the values);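 active = significant combined selectivity score with lowered wild-type GFP, culture density cut under 30%, mutant RFP and density less affected; inactive = any of these conditions unmet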
Hits are given with their value; . = inactive; / = not tested or not shown.

SMILES | RAD54 branch | MLL AF4-AF9 inh | RAD52 anneal inh | INS-1E GSIS act | E-sel inducer | Ecoli rRNA inh
CCCNC(=O)Nc1ccc2c(c1)C(=O)N(C)C[C@@H](OC)[C@@H](C)CN(C(=O)C1CCC1)[C@@H](C)CO2 | . | . | . | . | . | .
Fc1ccc(-c2cc(C(F)(F)F)nc(-n3cccn3)n2)cc1 | . | . | . | . | . | .
CSc1nc(Cl)cc(N2CCOCC2)n1 | / | . | . | 53 | / | .
CCC(=O)N1CC[C@@H]2[C@H](CO)Nc3ccc(-c4ccc(F)cc4)cc3[C@@H]21 | . | . | . | . | . | .
Nc1nonc1-n1nnc(C(=O)N/N=C/c2cccc(Cl)c2)c1-c1cccs1 | . | . | . | . | / | -17
CCNC(=O)NC(=O)C(C)OC(=O)c1oc2ccccc2c1CSC1CCCCC1 (centres undefined) | . | / | / | 108.0 | / | /
CCOc1ccccc1N(C(=O)Nc1ccc(Cl)cc1)C1=NCCS1 | . | . | . | . | / | -21
C[C@@H]1CN([C@H](C)CO)C(=O)c2cc(C3=CCCCC3)cnc2O[C@H]1CN(C)C(=O)Cc1cccnc1 | . | . | . | . | . | .
Nc1ccccc1N=Cc1ccc(-c2cccc(Cl)c2)o1 | . | . | . | . | / | -26
CC(C)(C)OC(=O)NCCc1nnc(SCc2ccccc2)o1 | . | . | . | . | / | .
CC(=O)Nc1ccc(-c2csc(NCc3ccccc3)n2)cc1 | / | . | . | . | . | .
C[C@H]1CN([C@@H](C)CO)C(=O)c2cc(C#CCN(C)C)cnc2O[C@H]1CN(C)S(=O)(=O)c1cn(C)cn1 | . | . | . | . | . | .
C[C@@H]1CN([C@@H](C)CO)C(=O)c2cccc(NC(=O)CCCCCC(=O)Nc3ccccc3N)c2O[C@@H]1CN(C)C(=O)Nc1ccc(C(F)(F)F)cc1 | / | . | . | . | / | .
CN(C)C(=O)c1ccc(-c2ccc([C@@H]3[C@H]4CN(C(=O)C5CC5)CC(=O)N4[C@H]3CO)cc2)cc1 | / | . | . | . | . | .
CC1CC(C)CN(c2oc(Cc3ccccc3)nc2C#N)C1 (centres undefined) | / | / | / | . | . | /
COC(=O)C1=C(C)N(Cc2cccc(C(F)(F)F)c2)C(=NCc2ccc(C(F)(F)F)cc2)NC1c1ccccc1 (centres undefined) | / | / | . | 501 | . | .
O=C(COC(=O)c1ccccc1C(=O)c1ccccc1)NCCc1ccccc1 | / | . | . | . | / | .
O=C(CC(=O)Nc1ccccc1[N+](=O)[O-])Nc1ccccc1[N+](=O)[O-] | . | . | . | . | . | .
COc1cc(CN2CCc3ccccc3C2)ccc1O | / | . | . | 77 | . | .
CC1CC(C)CN(C(=O)c2nn(C)c3c2CS(=O)(=O)c2ccccc2-3)C1 (centres undefined) | . | . | . | . | 95 | .
O=C(CCc1nc2ccccc2c(=O)[nH]1)NNC(=O)c1cccc(Cl)c1 | . | . | . | 44 | . | .
COc1ccccc1CNC(=O)C[C@@H]1C[C@H]2c3cc(NC(=O)NC4CCCC4)ccc3O[C@H]2[C@@H](CO)O1 | . | . | . | . | . | .
COc1cccc(OCc2cc(C(=O)NCc3ccc4c(c3)OCO4)no2)c1 | . | . | . | . | / | -33
CC(C)c1ccc2oc(=O)cc(CN3CCCCC3)c2c1 | . | . | . | 44 | / | -21
Brc1ccccc1C1Cc2nnccc2CN1 (centres undefined) | / | / | . | . | . | -36
SMILES | RAD54 branch | MLL AF4-AF9 inh | RAD52 anneal inh | INS-1E GSIS act | E-sel inducer | Ecoli rRNA inh
N/C(=N\OC(=O)COc1ccc(Br)cc1Cl)c1ccncc1 | / | . | . | . | . | .
C[C@H]1CN([C@@H](C)CO)C(=O)Cc2cc(N(C)C)ccc2O[C@H]1CN(C)Cc1ccc(Cl)c(Cl)c1 | / | / | / | . | . | .
COC(=O)CC1COc2ccccc2N1C(=O)c1ccc(Cl)cc1 (centres undefined) | . | / | / | / | / | /
O=C(Oc1c(-c2ccccc2)c(=O)n2c3c(cccc13)CC2)c1ccccc1 | . | . | . | . | . | -28
COc1ccc(C(=O)Nc2ccc3c(c2)C(=O)N(C)C[C@@H](OC)[C@@H](C)CN(C)[C@@H](C)CO3)cc1 | . | . | . | . | . | .
COc1ccc(NS(=O)(=O)c2ccc(N/N=C/c3ccc(N4CCOCC4)cc3)c([N+](=O)[O-])c2)cc1 | . | . | . | / | . | .
CN1C(=O)NC(c2ccc(O)cc2)C2=C1CN(c1ccccc1)C2=O (centres undefined) | . | . | . | 43 | / | .
CCC(C)Nc1nc(N)c([N+](=O)[O-])c(NCCO)n1 (centres undefined) | / | / | . | 71 | / | .
COc1ccc(CN(C)C[C@H]2Oc3ccc(NC(=O)c4ccncc4)cc3C(=O)N([C@H](C)CO)C[C@@H]2C)cc1 | . | . | . | . | 47 | .
CN1CCN(C(=O)C[C@H]2CC[C@H]3[C@@H](COc4ccc(NC(=O)C5CC5)cc4C(=O)N3C)O2)CC1 | . | . | . | . | . | .
CCc1cc2c(NC(Cc3c[nH]c4ccccc34)C(=O)O)nc(C)nc2s1 (centres undefined) | / | . | . | . | . | -27.9
Cn1c(-c2ccccc2)c(CCO)c2ccccc21 | . | / | / | . | / | /
Cc1ccc(S(=O)(=O)Nc2ccc3c(c2)C(=O)N([C@@H](C)CO)C[C@H](C)[C@H](CN(C)CC2CCCCC2)OCCCC[C@@H](C)O3)cc1 | . | . | . | . | . | .
COCC#Cc1cnc2c(c1)C(=O)N([C@H](C)CO)C[C@@H](C)[C@H](CN(C)Cc1ccc(F)cc1)O2 | . | . | . | . | . | .
C[C@H]1CN([C@@H](C)CO)S(=O)(=O)c2ccc(C#CCC3CCCC3)cc2O[C@@H]1CN(C)Cc1ccc(C(=O)O)cc1 | . | . | . | / | / | /
O=C(Nc1cccc2cccnc12)c1ccccc1Cl | . | . | . | . | . | .
O=C(C[C@H]1CC[C@H](NC(=O)c2ccc3c(c2)OCO3)[C@H](CO)O1)NCc1ccc(F)cc1 | . | . | . | . | . | .
O=C(OC(c1ccccc1)c1nccc2ccccc12)c1ccccc1 (centres undefined) | . | . | . | / | . | .
Cn1cc(/C=C2\SC(=O)N(c3ccc(O)cc3)C2=O)c2ccccc21 | . | . | . | / | . | -34.5
CC(C)c1c(C(=O)N/N=C/c2c[nH]c3ccccc23)nnn1-c1nonc1N | . | . | . | . | / | -18
